This is an account of results in ChEMBL document CHEMBL4138218, “Potent aromatase inhibitors and molecular mechanism of inhibitory action” (Eur J Med Chem, 2018).

For one test, the system named is MCF7. In words: Cytotoxicity against human MCF7 cells after 48 hrs by MTT assay. In kind it is cell-based. Conditions: MCF7, 48 h. The gist of the method:
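MCF-7 cells in DMEM with 10% FBS and 1% penicillin-streptomycin at 37 °C, 5% CO2. Seeded at 4,000 cells/well and left overnight, then exposed to a range of concentrations for 48 h. Medium replaced with fresh medium containing MTT (5 mg/ml) for 4 h, formazan dissolved in DMSO, absorbance read at 490 nm. IC50 computed from the curves.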

For the next test, the target named is T1, Aromatase (Homo sapiens, UniProt P11511).
T1 sequence (P11511 whole entry): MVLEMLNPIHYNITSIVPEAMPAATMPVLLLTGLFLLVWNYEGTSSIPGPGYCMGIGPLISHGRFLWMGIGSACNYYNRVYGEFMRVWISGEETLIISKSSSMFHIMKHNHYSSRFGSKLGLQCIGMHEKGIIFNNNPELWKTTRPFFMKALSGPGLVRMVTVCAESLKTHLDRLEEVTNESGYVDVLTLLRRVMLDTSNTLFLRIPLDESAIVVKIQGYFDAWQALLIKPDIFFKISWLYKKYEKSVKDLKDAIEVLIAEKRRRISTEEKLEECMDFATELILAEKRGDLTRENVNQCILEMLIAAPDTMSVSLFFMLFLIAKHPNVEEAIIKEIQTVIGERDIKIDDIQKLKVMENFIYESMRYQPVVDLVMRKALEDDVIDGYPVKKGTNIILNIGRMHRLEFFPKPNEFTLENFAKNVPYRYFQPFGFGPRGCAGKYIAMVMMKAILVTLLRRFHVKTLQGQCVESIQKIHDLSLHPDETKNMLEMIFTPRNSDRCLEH
In words: Inhibition of human aromatase using androstenedione as substrate and NADPH preincubated for 24 hrs followed by substrate addition measured after 24 hrs by ELISA. In a few lines:
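Enzyme was a microsomal pellet from human placenta: tissue homogenized in TES buffer (20 mM TES, 1 mM EDTA, 0.15 M KCl, 0.1 mM PMSF, pH 7.4), spun at 10,000 g for 25 min then 100,000 g for 75 min at 4 °C, resuspended with 0.25 M sucrose, stored at −80 °C. Androstenedione substrate with NADPH; estrone quantified by ELISA against a standard curve. Triplicates, mean IC50.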

Regarding `COc1ccc(-c2[nH]c3cc(F)ccc3c2Cn2ccnc2)cc1`, the figures for the IC50 in the test on MCF7 and at Aromatase were greater than 1000 µM and 0.0361 µM, respectively.

With `Fc1ccc2c(Cn3cncn3)c(-c3ccc(Cl)cc3)[nH]c2c1`, the IC50 in the test on MCF7 is greater than 1000 µM; at Aromatase, 0.217 µM.

For the compound `Clc1ccc(-c2[nH]c3cc(Cl)ccc3c2Cn2cncn2)cc1`, the IC50 in the test with MCF7 amounted to 382 µM; against Aromatase it was 0.208 µM.

In the case of `Fc1ccc(-c2[nH]c3cc(F)ccc3c2Cn2cncn2)cc1`, the results for the IC50 with MCF7 and on Aromatase were greater than 1000 µM and 0.0544 µM, respectively.

Consider `COc1ccc2c(Cn3ccnc3)c(-c3ccc(Cl)cc3)[nH]c2c1`, for which the 50% inhibitory concentration (IC50) in the test on MCF7 was greater than 1000 µM; against Aromatase, 1.06 µM.

`COc1ccc2c(Cn3ccnc3)c(-c3ccc(F)cc3)[nH]c2c1`: the IC50 in the test on MCF7 was greater than 1000 µM; against Aromatase it was 0.109 µM.

For `COc1ccc(-c2[nH]c3cc(Cl)ccc3c2Cn2cncn2)cc1`, the concentration for half-maximal inhibition (IC50) with MCF7 was determined as 14.4 µM; at Aromatase, 0.196 µM.

For the compound `COc1ccc2c(Cn3cncn3)c(-c3ccc(F)cc3)[nH]c2c1`, the IC50 in the test on MCF7 came to 12.2 µM; on Aromatase, 0.238 µM.

On to `Fc1ccc(-c2[nH]c3cc(F)ccc3c2Cn2ccnc2)cc1`, for which the IC50 in the test on MCF7 came to 83.2 µM; at Aromatase, 0.0512 µM.

Regarding `COc1ccc(-c2[nH]c3cc(F)ccc3c2Cn2cncn2)cc1`, the IC50 was 325 µM with MCF7 and 0.0141 µM at Aromatase.

Regarding `Fc1ccc(-c2[nH]c3cc4c(cc3c2Cn2cncn2)OCO4)cc1`, the IC50 worked out at 334 µM in the test with MCF7 and 0.0583 µM against Aromatase.

In the case of `Clc1ccc(-c2[nH]c3cc4c(cc3c2Cn2ccnc2)OCO4)cc1`, the IC50 was greater than 1000 µM in the test with MCF7 and 2.64 µM on Aromatase.

`Clc1ccc(-c2[nH]c3cc4c(cc3c2Cn2cncn2)OCO4)cc1`: the IC50 with MCF7 turned out to be 354 µM; on Aromatase, 0.677 µM.

With `Fc1ccc2c(Cn3ccnc3)c(-c3ccc(Cl)cc3)[nH]c2c1`, the figures for the concentration for half-maximal inhibition (IC50) in the test on MCF7 and on Aromatase were 45 µM and 0.0829 µM, respectively.

In the test on MCF7, `N#Cc1ccc(C(c2ccc(C#N)cc2)n2cncn2)cc1` [LETROZOLE] registered an IC50 of 4.73 µM.

On to `Fc1ccc(-c2[nH]c3cc(Cl)ccc3c2Cn2ccnc2)cc1`, for which the results for the IC50 in the test with MCF7 and at Aromatase were 41.5 µM and 0.0323 µM, respectively.

On to `Fc1ccc(-c2[nH]c3cc4c(cc3c2Cn2ccnc2)OCO4)cc1`, for which the IC50 in the test on MCF7 was greater than 1000 µM; at Aromatase, 0.211 µM.

In the case of `COc1ccc2c(Cn3cncn3)c(-c3ccc(Cl)cc3)[nH]c2c1`, the IC50 in the test on MCF7 worked out at 612 µM; against Aromatase it was 7.77 µM.

As for `Fc1ccc(-c2[nH]c3cc(Cl)ccc3c2Cn2cncn2)cc1`, the IC50 in the test on MCF7 worked out at 625 µM; on Aromatase, 0.0969 µM.

In the case of `Clc1ccc(-c2[nH]c3cc(Cl)ccc3c2Cn2ccnc2)cc1`, the IC50 in the test with MCF7 was greater than 1000 µM; at Aromatase it was 0.261 µM.

As to `COc1ccc(-c2[nH]c3cc(Cl)ccc3c2Cn2ccnc2)cc1`, the IC50 with MCF7 was greater than 1000 µM; against Aromatase it was 0.277 µM.
